The species named for data set [1] is Mus musculus. The experiment in a line: Anticataleptic activity for reversing the reserpine-induced catalepsy in mice. The class given is functional. An outline of the steps:
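Male CD-1 mice fasted 18 h, given reserpine 5 mg/kg i.p. 4 h before oral compound (1% tragacanth, 10 mL/kg; 100, 30, 10 mg/kg; groups of five).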

The subject of data set [2] is Mus musculus. The experiment in a line: Anti-oxotremorine activity (anticholinergic property) and reduction of salivation in mice at a dose of 30 mg/kg. It counts as functional. The gist of the method: (§1)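 Male CD-1 mice, food-deprived 18 h, with water ad libitum except during observation. Groups of 10 received oral treatment in 1% tragacanth at 10 mL/kg. Test agents were dosed at 100, 30 or 10 mg/kg; the reference standard or vehicle was given instead where used. Oxotremorine 0.4 mg/kg i.p. followed 30 min later. Tremor and salivation were each scored 0-3 at 10, 20 and 30 min, reported as mean score ± SEM.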

Data set [3] in a line: Acute toxicity in mice (24 hours). It counts as organism-based. The following applies: mouse, in vivo.
The subject of data set [4] is Mus musculus. The experiment in a line: Anti-oxotremorine activity (anticholinergic property) and reduction of tremor in mice at a dose of 30 mg/kg. The class given is functional. An outline of the steps: as §1
In data set [5] the test system is Mus musculus. The experiment in a line: Anti-oxotremorine activity (anticholinergic property) and reduction of salivation in mice at a dose of 10 mg/kg. The class given is functional. An outline of the steps: (§2)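 Male CD-1 mice, food withheld 18 h, water ad libitum except during observation. Compound in 1% tragacanth given orally (10 mL/kg) to groups of 10 at 100, 30 or 10 mg/kg. Oxotremorine 0.4 mg/kg i.p. 30 min later. Salivation and tremor each scored 0-3 at 10, 20 and 30 min after oxotremorine. Mean score ±SEM.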

Data set [6] deals with Mus musculus. The experiment in a line: Anti-oxotremorine activity (anticholinergic property) and reduction of tremor in mice at a dose of 10 mg/kg. It counts as functional. The gist of the method: as §2
Data set [7] deals with Mus musculus. The experiment in a line: Anti-oxotremorine activity (anticholinergic property) and reduction of salivation in mice at a dose of 100 mg/kg. The class given is functional. The gist of the method: as §2
For data set [8], the system named is Mus musculus. The experiment in a line: Anti-oxotremorine activity (anticholinergic property) and reduction of tremor in mice at a dose of 100 mg/kg. The class given is functional. An outline of the steps: as §2
For data set [9], the system named is Mus musculus. The experiment in a line: Anti-oxotremorine activity (anticholinergic property) and reduction of salivation in mice at a dose of 3 mg/kg. The class given is functional.
Data set [10] has as its system Mus musculus. The experiment in a line: Anti-oxotremorine activity (anticholinergic property) and reduction of tremor in mice at a dose of 3 mg/kg. It counts as functional.

Regarding `CC12C3CC4C5C[C@H]([C@H](C53)[C@@H]1NCCc1ccccc1)[C@@H]42` (stereo not given in full), in the data set listed under Mus musculus [1], the ED50 was 150 mg/kg. The Mean score in the data set with Mus musculus [2] and in the data set on Mus musculus [4] was 1.3 in each case. Also, the LD50 at 24 h in data set [3] is > 1000 mg/kg.

For `CC12C3CC4C5C[C@H]([C@H](C53)[C@@H]1NCc1ccccc1)[C@@H]42` (stereo not given in full), in the data set filed under Mus musculus [1], the ED50 was determined as 34 mg/kg. The Mean score in the data set with Mus musculus [2] and with Mus musculus [4] was 1.5 throughout. The LD50 at 24 h in [3] is > 1000 mg/kg.

As to `N[C@H]1[C@H]2C3C4C[C@H]2[C@H]2C4CC3C21c1ccccc1` (stereo not given in full), the median effective dose (ED50) in the data set filed under Mus musculus [1] was 16 mg/kg. In addition, the Mean score in the data set on Mus musculus [2] amounted to 1.2; in the data set on Mus musculus [4], 1.6. In [3], this compound showed an LD50 at 24 h of 681 mg/kg.

`CCN[C@H]1[C@H]2C3C4C[C@H]2[C@H]2C4CC3C21c1ccccc1` (stereo not given in full): the ED50 in the data set listed under Mus musculus [1] is 14 mg/kg. Also, the Mean score in the data set on Mus musculus [5] amounted to 1; in the data set on Mus musculus [6], 1.3. Further, the LD50 at 24 h in data set [3] turned out to be 261 mg/kg.

Turning to `CCCCN[C@H]1[C@H]2C3C4C[C@H]2[C@H]2C4CC3C21C` (stereo not given in full), in the data set listed under Mus musculus [1], the median effective dose (ED50) turned out to be 15 mg/kg. Moreover, the Mean score in the data set on Mus musculus [5] and in the data set on Mus musculus [6] was 1.2 in each case. Besides, in data set [3], the 50% lethal dose (LD50) at 24 h was determined as 150 mg/kg.

With `NC12CC3CC(CC(C3)C1)C2` [AMANTADINE], the ED50 in the data set listed under Mus musculus [1] turned out to be 17 mg/kg. In addition, the values for the Mean score with Mus musculus [7] and in the data set on Mus musculus [8] were 1.1 and 1.7, respectively.

In the case of `CN1[C@@H]2CC[C@H]1C[C@@H](OC(=O)C(CO)c1ccccc1)C2` (stereo not given in full) [ATROPINE], the Mean score in the data set on Mus musculus [9] amounted to 0; in the data set with Mus musculus [10], 0.5.

Usually ED50 stands for the midpoint of the dose-response relation. One may read the LD50 as the dose at which mortality reaches 50%. Higher therefore signals lower toxicity.

These data come from ChEMBL document CHEMBL1125612, “Synthesis and biological activity of D3-trishomocubyl-4-amines” (J Med Chem, 1991).
